Source: ChEMBL document CHEMBL2331121, “Design, synthesis, and pharmacological characterization of N- and O-substituted 5,6,7,8-tetrahydro-4H-isoxazolo[4,5-d]azepin-3-ol analogues: novel 5-HT(2A)/5-HT(2C) receptor agonists with pro-cognitive properties” (J Med Chem, 2013)
Values belong to the compound of their own block, whether it stands above or below them. Active and inactive are the calls of the source. The rule behind the calls is not given here.

Tests used:
[1] = molecular target: T1, 5-hydroxytryptamine receptor 2A (Homo sapiens, UniProt P28223); assay: Agonist activity at human 5HT2A receptor expressed in HEK293 cells assessed as induction of intracellular calcium release at 1 mM measured for 90 secs by fluorescence assay; assay type: functional, cell-based
Procedure, shortened: (§1)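 Stable polyclonal h5-HT2A or h5-HT2C HEK293 cells plated on poly-D-lysine wells, loaded next day with Fluo-4/AM for 1 h at 37 °C. Buffer was HBSS with 20 mM HEPES, 1 mM CaCl₂, 1 mM MgCl₂, 2.5 mM probenecid, pH 7.4. Fluorescence read at 485/525 nm before and up to 90 s after agonist addition. Responses normalised to 5-HT on the same plate. Duplicate, 4−10 experiments.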

[2] = molecular target: T2, 5-hydroxytryptamine receptor 2C (Homo sapiens) (UniProt P28335); assay: Agonist activity at human 5HT2C receptor expressed in HEK293 cells assessed as induction of intracellular calcium release at 100 to 1000 uM by fluorescence assay; assay type: functional, cell-based; procedure, shortened: as §1
T2 sequence (whole entry): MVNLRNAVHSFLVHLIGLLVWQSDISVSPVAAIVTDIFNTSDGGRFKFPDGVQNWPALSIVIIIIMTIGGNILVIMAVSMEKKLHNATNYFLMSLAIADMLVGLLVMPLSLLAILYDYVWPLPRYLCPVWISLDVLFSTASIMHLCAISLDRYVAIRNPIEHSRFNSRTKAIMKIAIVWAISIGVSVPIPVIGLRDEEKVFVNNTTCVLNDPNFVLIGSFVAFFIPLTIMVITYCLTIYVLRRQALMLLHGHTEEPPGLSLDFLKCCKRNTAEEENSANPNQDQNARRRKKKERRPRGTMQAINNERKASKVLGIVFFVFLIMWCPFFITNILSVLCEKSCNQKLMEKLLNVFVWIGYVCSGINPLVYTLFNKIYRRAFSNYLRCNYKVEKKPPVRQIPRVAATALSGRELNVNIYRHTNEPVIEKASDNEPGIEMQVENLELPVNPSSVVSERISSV

[3] = molecular target: T1, 5-hydroxytryptamine receptor 2A; assay: Agonist activity at human 5HT2A receptor expressed in HEK293 cells assessed as induction of intracellular calcium release measured for 90 secs by fluorescence assay; assay type: functional, cell-based
[4] = molecular target: T1, 5-hydroxytryptamine receptor 2A; assay: Antagonist activity at human 5HT2A receptor expressed in HEK293 cells assessed as inhibition of 5HT-induced intracellular calcium release at 1 mM measured for 90 secs by fluorescence assay; assay type: functional, cell-based
Procedure, shortened: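 Fluo-4/Ca²⁺ read-out in stable h5-HT2A or h5-HT2C HEK293 cells (HBSS/HEPES/probenecid buffer, pH 7.4). Antagonist was added after the dye-loading wash, then cells were challenged with an EC₇₅−EC₈₅ concentration of 5-HT. Emission at 525 nm was monitored up to 90 s after agonist addition. Duplicate, repeated in independent experiments.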

[5] = molecular target: T3, 5-hydroxytryptamine receptor 2C (Homo sapiens, UniProt P28335); assay: Displacement of [3H]mesulergine from human 5HT2C receptor expressed in tsA201 cell membranes after 1 hr by scintillation counting analysis
T3 sequence (P28335 whole entry): T2 sequence (whole entry)

[6] = molecular target: T1, 5-hydroxytryptamine receptor 2A; assay: biochemical; assay type: cell-based, tsA201
[7] = molecular target: T2, 5-hydroxytryptamine receptor 2C (Homo sapiens); assay: Agonist activity at human 5HT2C receptor expressed in HEK293 cells assessed as induction of intracellular calcium release up to 1000 uM measured up to 90 secs by fluorescence assay; assay type: functional, cell-based
Procedure, shortened: (§2)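 Stable polyclonal 5-HT2A or 5-HT2C HEK293 cells seeded on poly-D-lysine plates (6 × 10⁴ cells/well). Next day loaded with Fluo-4/AM for 1 h at 37 °C in HBSS/20 mM HEPES/1 mM CaCl₂/1 mM MgCl₂/2.5 mM probenecid, pH 7.4. Fluorescence (485 ex/525 em) recorded before and up to 90 s after agonist. Response relative to 5-HT on the same plate. Duplicate, at least three times.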

[8] = molecular target: T1, 5-hydroxytryptamine receptor 2A; assay: Agonist activity at human 5HT2A receptor expressed in HEK293 cells assessed as induction of intracellular calcium release up to 1000 uM measured up to 90 secs by fluorescence assay; assay type: functional, cell-based; procedure, shortened: as §2
[9] = molecular target: T1, 5-hydroxytryptamine receptor 2A; assay: Agonist activity at human 5HT2A receptor expressed in HEK293 cells assessed as induction of intracellular calcium release at 100 to 1000 uM by fluorescence assay; assay type: functional, cell-based; procedure, shortened: as §1
[10] = molecular target: T2, 5-hydroxytryptamine receptor 2C (Homo sapiens); assay: Ratio of EC50 for human 5HT2C receptor by calcium fiux-based fluorescence assay to […] accumulation-based TR-FRET assay; assay type: functional
[11] = molecular target: T3, 5-hydroxytryptamine receptor 2C; assay: Agonist activity at human 5HT2C receptor expressed in HEK293 cells assessed as accumulation of IP1 incubated for 1 hr at 37 degC followed by 15 mins at RT by TR-FRET assay; assay type: functional, cell-based
[12] = molecular target: T2, 5-hydroxytryptamine receptor 2C (Homo sapiens); assay: Agonist activity at human 5HT2C receptor expressed in HEK293 cells assessed as induction of intracellular calcium release by fluorescence assay relative to 5HT; assay type: functional, cell-based; procedure, shortened: as §2
[13] = molecular target: T2, 5-hydroxytryptamine receptor 2C (Homo sapiens); assay: Agonist activity at human 5HT2C receptor expressed in HEK293 cells assessed as accumulation of IP1 incubated for 1 hr at 37 degC followed by 15 mins at RT by TR-FRET assay relative to 5HT; assay type: functional, cell-based
Procedure, shortened: (§3)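 Polyclonal HEK293 lines stably expressing human 5-HT2A (variant 1) or 5-HT2C (INI isoform), detached and suspended at 1 × 10⁷ cells/mL in HBSS with 20 mM HEPES, 1 mM CaCl₂, 1 mM MgCl₂, pH 7.4. Ligands in buffer with 40 mM LiCl. Incubated 1 h at 37 °C, then 15 min RT. IP1 read by HTRF 665/615 ratio. Triplicate, at least four times.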

[14] = molecular target: T3, 5-hydroxytryptamine receptor 2C; assay: Agonist activity at human 5HT2C receptor expressed in HEK293 cells assessed as induction of intracellular calcium release measured for 90 secs by fluorescence assay; assay type: functional, cell-based; details: read-out: EC50
[15] = molecular target: T1, 5-hydroxytryptamine receptor 2A; assay: Agonist activity at human 5HT2A receptor expressed in HEK293 cells assessed as accumulation of IP1 incubated for 1 hr at 37 degC followed by 15 mins at RT by TR-FRET assay; assay type: functional, cell-based
[16] = molecular target: T1, 5-hydroxytryptamine receptor 2A; assay: Agonist activity at human 5HT2A receptor expressed in HEK293 cells assessed as induction of intracellular calcium release by fluorescence assay relative to 5HT; assay type: functional, cell-based; procedure, shortened: as §2
[17] = molecular target: T1, 5-hydroxytryptamine receptor 2A; assay: Agonist activity at human 5HT2A receptor expressed in HEK293 cells assessed as accumulation of IP1 incubated for 1 hr at 37 degC followed by 15 mins at RT by TR-FRET assay relative to 5HT; assay type: functional, cell-based; procedure, shortened: as §3
[18] = molecular target: T1, 5-hydroxytryptamine receptor 2A; assay: Ratio of EC50 for human 5HT2A receptor by calcium fiux-based fluorescence assay to EC50 for 5HT2A by IP1 accumulation-based TR-FRET assay; assay type: functional
[19] = molecular target: T4, 5-hydroxytryptamine receptor 2C (Rattus norvegicus) (UniProt P08909); assay: Displacement of [125I]-N-(p-I-Bn)-THAZ from 5HT2C receptor in rat midbrain membrane after 1 hr by scintillation counting analysis; assay type: cell membranes
T4 sequence (whole entry): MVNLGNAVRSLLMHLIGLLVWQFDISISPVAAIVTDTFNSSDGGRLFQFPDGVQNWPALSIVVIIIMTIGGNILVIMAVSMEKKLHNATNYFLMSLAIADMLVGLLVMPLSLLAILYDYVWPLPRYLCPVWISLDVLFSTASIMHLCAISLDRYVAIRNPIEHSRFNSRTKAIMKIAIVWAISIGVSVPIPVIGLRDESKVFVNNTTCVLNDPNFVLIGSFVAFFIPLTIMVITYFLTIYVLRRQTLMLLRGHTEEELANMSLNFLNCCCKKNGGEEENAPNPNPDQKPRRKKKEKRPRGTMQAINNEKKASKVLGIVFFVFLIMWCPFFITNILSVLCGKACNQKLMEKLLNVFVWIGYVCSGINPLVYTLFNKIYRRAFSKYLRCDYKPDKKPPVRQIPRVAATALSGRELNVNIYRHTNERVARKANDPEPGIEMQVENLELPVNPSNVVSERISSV

[20] = molecular target: T4, 5-hydroxytryptamine receptor 2C (Rattus norvegicus); assay: Displacement of [125I]-N-(p-I-Bn)-THAZ from 5HT2C receptor in rat hippocampal membrane after 1 hr by scintillation counting analysis; assay type: cell membranes; details: Hippocampus
[21] = molecular target: T4, 5-hydroxytryptamine receptor 2C (Rattus norvegicus); assay: Displacement of [125I]-N-(p-I-Bn)-THAZ from 5HT2C receptor in rat cerebellum membrane after 1 hr by scintillation counting analysis; assay type: cell membranes
[22] = molecular target: T4, 5-hydroxytryptamine receptor 2C (Rattus norvegicus); assay: (§4) Displacement of [125I]-N-(p-I-Bn)-THAZ from 5HT2C receptor in rat cerebral cortex membrane after 1 hr by scintillation counting analysis; assay type: cell membranes
[23] = molecular target: T5, 5-hydroxytryptamine receptor 2C (Rattus norvegicus, UniProt P08909); assay: as §4; assay type: cell membranes
T5 sequence (P08909 whole entry): T4 sequence (whole entry)

[24] = molecular target: T1, 5-hydroxytryptamine receptor 2A; assay type: functional, cell-based, HEK293
[25] = molecular target: T3, 5-hydroxytryptamine receptor 2C; assay: Antagonist activity at human 5HT2C receptor expressed in HEK293 cells assessed as inhibition of 5HT-induced intracellular calcium release measured for 90 secs by fluorescence assay; assay type: functional, cell-based

T1 sequence (P28223 whole entry): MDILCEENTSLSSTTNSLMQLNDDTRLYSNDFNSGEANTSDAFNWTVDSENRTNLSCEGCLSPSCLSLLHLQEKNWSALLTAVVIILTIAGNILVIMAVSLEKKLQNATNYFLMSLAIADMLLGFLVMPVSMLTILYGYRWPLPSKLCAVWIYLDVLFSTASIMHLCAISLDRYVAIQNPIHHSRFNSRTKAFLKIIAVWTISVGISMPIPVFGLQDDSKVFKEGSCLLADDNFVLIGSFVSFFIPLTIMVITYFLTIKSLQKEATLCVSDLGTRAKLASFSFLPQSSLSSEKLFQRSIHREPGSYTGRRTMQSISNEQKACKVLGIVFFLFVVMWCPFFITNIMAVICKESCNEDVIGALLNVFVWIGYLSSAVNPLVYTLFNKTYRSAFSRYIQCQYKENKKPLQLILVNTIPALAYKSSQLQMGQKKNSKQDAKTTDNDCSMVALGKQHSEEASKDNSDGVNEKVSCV

SMILES: COc1noc2c1CCN(C)CC2
Activity [1]: inactive
Activity [2]: Active
EC50 ([3]; hek293, read-out: EC50): > 1000 µM
EC50 ([3]; read-out: pEC50 (converted)): > 1000 µM
Activity [4]: inactive
Ki [5]: > 300 µM
Ki ([6]; read-out: Ki): > 300 µM
Ki ([6]; read-out: pKi (converted)): > 316 µM

SMILES: c1ccc(COc2noc3c2CCNCC3)cc1
Ratio EC50 [10]: 2
EC50 [11]: 0.23 µM
Emax [12]: 84%
EC50 ([3]; read-out: EC50): 0.24 µM
Emax [13]: 105%
EC50 [14]: 0.1 µM
EC50 [15]: 1.3 µM
Ki [5]: 1.2 µM
Emax [16]: 59%
Emax [17]: 77%
Ratio EC50 [18]: 2
Ki ([6]; read-out: Ki): 3.3 µM

SMILES: Cn1oc2c(c1=O)CCNCC2
Activity [2]: Active
Activity [9]: Active
Ki [5]: > 300 µM
Ki ([6]; read-out: Ki): > 300 µM
Ki ([6]; read-out: pKi (converted)): > 316 µM

SMILES: OC(c1ccccc1)C1CCN(CCc2ccccc2)CC1 (configuration not stated) [GLEMANSERIN]
Ki ([24]; read-out: pKi (converted)): 0.00245 µM
Ki [25]: 10 µM

Results, then the compound that gave them:

Activity [7]: Active
Activity [8]: Active
Ki [5]: 100 µM
Ki ([6]; read-out: Ki): 100 µM
SMILES: CCCn1oc2c(c1=O)CCNCC2

Activity [7]: Active
Activity [8]: Active
SMILES: COc1noc2c1CNCC2

Activity [2]: Active
Activity [9]: Active
SMILES: c1ccc(COc2noc3c2CNCC3)cc1

Activity [19]: inactive
Activity [20]: inactive
Activity [21]: inactive
Ki [5]: 0.31 µM
Activity [22]: Dose-dependent effect
Ki [23]: 0.0102 µM
SMILES: O=c1c2c(on1Cc1ccc(I)cc1)CCNCC2

Activity [7]: Active
Activity [8]: Active
Ki [5]: 300 µM
Ki ([6]; read-out: Ki): 300 µM
SMILES: CCn1oc2c(c1=O)CCNCC2

Ki ([24]; read-out: Ki): 0.00091 µM
Ki [25]: 0.0025 µM
SMILES: CN1CC2c3ccccc3Oc3ccc(Cl)cc3C2C1 (racemic) [ASENAPINE]
